Measurements: ChEMBL document CHEMBL1125869, “Calcium-independent phosphodiesterase inhibitors as putative antidepressants: [3-(bicycloalkyloxy)-4-methoxyphenyl]-2-imidazolidinones” (J Med Chem, 1991)

Experiments:
[1] = target: T1, Phosphodiesterase 4 (Rattus norvegicus, UniProt P14270+P14646+P14644+P54748); assay: Inhibition of [3H]- rolipram binding to rat cerebral cortex membranes; assay type: cell membranes, Membrane
How it was run: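 Cerebral cortex membranes homogenized in ice-cold 50 mM Tris-HCl pH 8.0 with 1.2 mM MgCl2, spun at 30000g for 20 min at 4 °C, washed once and resuspended at 0.5 mg protein/mL. (±)-[3H]rolipram at 2 nM final, 30 min at 25 °C, triplicates per concentration. Nonspecific binding defined with Ro 20-1724 (10 μM). Filtration, then scintillation counting. IC50 taken from semilog plots over several log concentrations.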

[2] = target: T1, Phosphodiesterase 4; assay: Inhibition of calcium-independent Phosphodiesterase 4; assay type: protein assay
How it was run: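 Enzyme taken from the 105000g supernatant of female Sprague-Dawley rat cerebral cortex and separated from the calcium-dependent form on Sephadex G-200. Substrate was 1.0 μM [3H]cAMP in Tris-HCl pH 7.5/MgCl2, run in triplicate for 8 min at 37 °C and stopped by heat. [3H]5'-AMP was separated on boronate affinity gel and counted. IC50 came from semilog plots over three log concentrations in triplicate.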

[3] = organism: Mus musculus; assay: Minimum effective peroral dose (MED) in mouse forced-swim test; assay type: functional; conditions: po, read-out: MED
How it was run: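 Mice dosed orally, with compound in vehicle at 1 mL/100 g. One hour later they were placed in water at 25 °C. After 2 min habituation, immobility was rated ten times at 30-s intervals and expressed as percent of control. At least four half-log-spaced doses were given, with nine mice per dose. MED was the lowest dose giving a statistically significant decrease in immobility.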

[4] = system: Mus musculus; assay: Reversal of reserpine-induced hypothermia in mice by intraperitoneal dose; assay type: functional; conditions: ip, read-out: MED
How it was run: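 Individually housed mice at 20 °C received reserpine 2 mg/kg sc 18 h before test. Rectal temperature was measured before and 1 h after dosing with test drug in 5% DMSO/5% Emulphor 620/90% saline. At least four half-log-spaced doses were given, with nine mice per dose. MED was the dose giving a statistically significant temperature increase.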

SMILES | IC50 [1] [nM] | IC50 [2] [nM] | minimal effective dose [3] [mg/kg] | minimal effective dose [4] [µg/kg]
COc1ccc(C2CNC(=O)N2C)cc1OC1CC2C3CCC(C3)C12 (stereo not given) | 100 | 3100 | > 32 | –
COc1ccc(C2CNC(=O)N2C)cc1OC1CC2CCC1CC2 (stereo not given) | 81 | 2500 | – | > 3200
COc1ccc(C2CNC(=O)N2C)cc1OC1CC2C3CCC(C3)C2C1 (stereo not given) | > 100 | 1400 | > 32 | 3200
COc1ccc(C2CNC(=O)N2C)cc1OC1CC2CCC(C2)C1 (stereo not given) | > 100 | 2400 | > 32 | > 3200
COc1ccc(C2CNC(=O)N2C)cc1O[C@H]1CC2CC1C1CCCC21 (stereo not given in full) | – | – | 32 | 320
COc1ccc(C2CNC(=O)N2C)cc1O[C@H]1CC2CCC1C2 (stereo not given in full) | – | – | > 32 | 1000
COc1ccc(C2CNC(=O)N2C)cc1O[C@@H]1CC2CCC1C2 (stereo not given in full) | 2.6 | 220 | 1 | 0.03
COc1ccc(C2CNC(=O)N2C)cc1O[C@@H]1CC2CC1C1CCCC21 (stereo not given in full) | 10 | 490 | 10 | 320
COc1ccc(C2CNC(=O)N2C)cc1O[C@@H]1CC2CC1c1ccccc12 (stereo not given in full) | 21 | 290 | > 32 | 1000
COc1ccc(C2CNC(=O)N2C)cc1OC1C2CC3CC(C2)CC1C3 (stereo not given) | > 100 | 11000 | > 32 | 3200
COc1ccc(C2CNC(=O)N2C)cc1OC1CC2C=CC1C2 (stereo not given) | 3.1 | 130 | 0.1 | 100
COc1ccc(C2CNC(=O)C2)cc1OC1CCCC1 (stereo not given) [ROLIPRAM] | – | – | 1.8 | 0.1
